# Experimental data collected from several papers.
# Protocols differ between the studies behind these lines.
# Organism: Staphylococcus aureus
# Observed: microbial growth
Structure (SMILES),test,test system,setting,MIC
CC[C@H](C)C[C@H](C)CCCCCCCCC(=O)N[C@H]1C[C@@H](O)[C@@H](NCCN)NC(=O)[C@@H]2[C@@H](O)CCN2C(=O)[C@H]([C@H](O)CCN)NC(=O)[C@H]([C@H](O)[C@@H](O)c2ccc(O)cc2)NC(=O)[C@@H]2C[C@@H](O)CN2C(=O)[C@H]([C@@H](C)O)NC1=O,broth dilution,MB2865,,> 128 µg/mL
Cc1ccc2[nH]c3c(c2c1)CCCC3NCCc1ccc(O)cc1 (stereo not shown),broth dilution,ATCC29213,,16 µg/mL
CC(=O)c1ccc(NC(=O)Nc2ccc(Cl)c(C(F)(F)F)c2)cc1,,NCTC8325,,30 µM
COC(=O)c1cc(-c2ccc(OC)c(NC(=O)Nc3ccc(Cl)c(Cl)c3)c2)on1,broth dilution,ATCC29213,,> 64 µg/mL
CC1(C)CC[C@]2(C(=O)O)CC[C@]3(C)C(=CC[C@@H]4[C@@]5(C)CC[C@H](O)C(C)(C)[C@@H]5CC[C@]43C)[C@@H]2C1,,USA300,,256 µg/mL
COC(=O)c1cc(-c2cccc(NC(=S)Nc3ccc(Cl)cc3)c2)on1,broth dilution,ATCC29213,,> 64 µg/mL
Cc1ccc2nc(-c3ccccc3Cl)[nH]c2c1,broth dilution,ATCC43300 MRSA,drug-resistant strain,256 µg/mL
CCCCCCCCCC(=O)N[C@@H](Cc1c[nH]c2ccccc12)C(=O)N[C@H](CC(N)=O)C(=O)N[C@@H](CC(=O)O)C(=O)N[C@@H]1C(=O)NCC(=O)N[C@@H](CCCN)C(=O)N[C@@H](CC(=O)O)C(=O)N[C@H](C)C(=O)N[C@@H](CC(=O)O)C(=O)NCC(=O)N[C@H](CO)C(=O)N[C@@H]([C@H](C)CC(=O)O)C(=O)N[C@@H](CC(=O)c2ccccc2N)C(=O)O[C@@H]1C,broth dilution,USA300,drug-resistant strain,0.5 µg/mL
Cc1ccc2nc(-c3ccc(Cl)c(Cl)c3)[nH]c2c1,broth dilution,ATCC43300 MRSA,drug-resistant strain,32 µg/mL
O=[N+]([O-])c1ccc(/C=N/Nc2nc(Nc3ccccc3)nc(Nc3ccccc3)n2)o1,,ATCC43300,,2.4 µM
COC(=O)c1cc(-c2cccc(NC(=O)Nc3ccc(F)cc3F)c2)on1,broth dilution,ATCC29213,,> 64 µg/mL
CCOc1ccc(-c2nc3ccccc3n2Cc2ccccc2)cc1,broth dilution,ATCC43300 MRSA,drug-resistant strain,64 µg/mL
COC(=O)c1cc(-c2cccc(NC(=S)NC3CCCCC3)c2)on1,broth dilution,ATCC29213,,> 64 µg/mL
CCCCCCCC/C=C\CCCCCCCCNC(=O)CP(=O)(O)O,,ATCC33591 MRSA,drug-resistant strain,100 µg/mL
COc1ccc(-c2nc3ccccc3n2Cc2ccccc2)cc1OC,broth dilution,ATCC43300 MRSA,drug-resistant strain,8 µg/mL
CC(=O)Nc1c2sscc-2[nH]c1=O,,BAA1556 MRSA,drug-resistant strain,5 µM
CCOc1cc(-c2nc3ccccc3[nH]2)ccc1O,broth dilution,ATCC43300 MRSA,drug-resistant strain,256 µg/mL
CCCCCCCCCCCCCCCC(=O)NP(=O)(O)O,,ATCC33591 MRSA,drug-resistant strain,200 µg/mL
CN[C@H](CC(C)C)C(=O)N[C@H]1C(=O)N[C@@H](CC(N)=O)C(=O)N[C@H]2C(=O)N[C@H]3C(=O)N[C@H](C(=O)N[C@H](C(=O)O)c4cc(O)cc(O)c4-c4cc3ccc4O)[C@H](O)c3ccc(c(Cl)c3)Oc3cc2cc(c3O[C@@H]2O[C@H](CO)[C@@H](O)[C@H](O)[C@H]2O[C@H]2C[C@](C)(N)[C@H](O)[C@H](C)O2)Oc2ccc(cc2Cl)[C@H]1O,,NEWMAN,,1 µg/mL
